Results from ChEMBL document CHEMBL2046404, “Design, synthesis, and structure-activity correlations of novel dibenzo[b,d]furan, dibenzo[b,d]thiophene, and N-methylcarbazole clubbed 1,2,3-triazoles as potent inhibitors of Mycobacterium tuberculosis” (J Med Chem, 2012).
In brackets after ≈: the same amount, converted by molar mass.

Tests used:
[1] = system: Mycobacterium tuberculosis; assay: Antitubercular activity against Mycobacterium tuberculosis H37Rv ATCC 27294 after 28 days by agar dilution method; type: functional; details: H37Rv ATCC 27294, 672 h
Summary of the method: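 Twofold serial dilutions incorporated into Middlebrook 7H11 agar with OADC, final 25–0.78 μg/mL. Inoculum from fresh 7H11/OADC slants, 1 mg/mL wet weight in 0.05% Tween 80 saline diluted 10⁻² (~10⁷ cfu/mL); 5 μL spotted per tube.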

A549 = assay: Cytotoxicity against human A549 cells after 48 hrs after MTT assay; type: cell-based; details: A549, 48 h
Summary of the method: (§1)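 Cells grown in DMEM with 10% FBS, 37 °C, 5% CO₂. Seeded in 96-well plates and preincubated 24 h before compound, tested at 1, 10, 100, 1000 μM in triplicate wells, 48 h continuous exposure. MTT (10 μL of 5%) added for 60 min, stain eluted with DMSO, absorbance read at 560 nm. IC50 from dose–response curves versus control; mean ± SD of three experiments.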

SK-N-SH = assay: Cytotoxicity against human SK-N-SH cells after 48 hrs after MTT assay; type: cell-based; summary of the method: as §1
DU-145 = assay: Cytotoxicity against human DU145 cells after 48 hrs after MTT assay; type: cell-based; details: DU-145, 48 h
Summary of the method: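 Cells kept in MEM with nonessential amino acids, 1 mM sodium pyruvate, bovine insulin, 10% FBS. Seeded in 96-well plates and preincubated 24 h, then exposed 48 h to 1, 10, 100, 1000 μM in triplicate wells. MTT (10 μL of 5%) for 60 min, DMSO elution, absorbance read at 560 nm. IC50 versus control absorbance; mean ± SD of three experiments.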

HeLa = assay: Cytotoxicity against human HeLa cells after 48 hrs after MTT assay; type: cell-based; summary of the method: as §1
[2] = Selectivity index ratio of IC50 for human A549 cells to MIC for Mycobacterium tuberculosis H37Rv ATCC 27294; type: functional
[3] = Selectivity index ratio of IC50 for human DU145 cells to MIC for Mycobacterium tuberculosis H37Rv ATCC 27294; type: functional, DU-145
[4] = Selectivity index ratio of IC50 for human SK-N-SH cells to MIC for Mycobacterium tuberculosis H37Rv ATCC 27294; type: functional
[5] = Selectivity index ratio of IC50 for human HeLa cells to MIC for Mycobacterium tuberculosis H37Rv ATCC 27294; type: functional
[6] = system: Mycobacterium tuberculosis; assay: Ratio of pyrazinamide MIC to compound MIC against Mycobacterium tuberculosis H37Rv ATCC 27294; type: functional
[7] = system: Mycobacterium tuberculosis; assay: Ratio of ethambutol MIC to compound MIC against Mycobacterium tuberculosis H37Rv ATCC 27294; type: functional

SMILES	MIC [1]	IC50 (A549)	IC50 (SK-N-SH)	IC50 (DU-145)	IC50 (HeLa)	other results
CC(c1ccc2c(c1)c1ccccc1n2C)n1cc(-c2ccccc2)nn1 (stereo unspecified)	71 µM (≈ 25 µg/mL)	–	–	–	–	–
CCCc1cn(C(C)c2ccc3c(c2)c2ccccc2n3C)nn1 (stereo unspecified)	78 µM (≈ 24.8 µg/mL)	–	–	–	–	–
CCCCc1cn(C(C)c2ccc3c(c2)c2ccccc2n3C)nn1 (stereo unspecified)	75.3 µM (≈ 25 µg/mL)	–	–	–	–	–
CCCCCCc1cn(C(C)c2ccc3c(c2)c2ccccc2n3C)nn1 (stereo unspecified)	70 µM (≈ 25.2 µg/mL)	–	–	–	–	–
CC(c1ccc2c(c1)c1ccccc1n2C)n1cc(CO)nn1 (stereo unspecified)	81.7 µM (≈ 25 µg/mL)	–	–	–	–	–
CC(c1ccc2c(c1)c1ccccc1n2C)n1cc(COCc2ccccc2)nn1 (stereo unspecified)	63.1 µM (≈ 25 µg/mL)	–	–	–	–	–
CC(c1ccc2c(c1)c1ccccc1n2C)n1cc(-c2ccccc2[N+](=O)[O-])nn1 (stereo unspecified)	31.5 µM (≈ 12.5 µg/mL)	–	–	–	–	–
CC(c1ccc2c(c1)c1ccccc1n2C)n1cc(-c2ccc(C(C)(C)C)cc2)nn1 (stereo unspecified)	30.6 µM (≈ 12.5 µg/mL)	–	–	–	–	–
CC(c1ccc2oc3ccccc3c2c1)n1cc(-c2ccccc2)nn1 (stereo unspecified)	18.4 µM (≈ 6.24 µg/mL)	–	–	–	–	–
CCCc1cn(C(C)c2ccc3oc4ccccc4c3c2)nn1 (stereo unspecified)	41 µM (≈ 12.5 µg/mL)	–	–	–	–	–
CCCCc1cn(C(C)c2ccc3oc4ccccc4c3c2)nn1 (stereo unspecified)	39.2 µM (≈ 12.5 µg/mL)	–	–	–	–	–
CCCCCCc1cn(C(C)c2ccc3oc4ccccc4c3c2)nn1 (stereo unspecified)	18 µM (≈ 6.25 µg/mL)	–	–	–	–	–
CC(c1ccc2oc3ccccc3c2c1)n1cc(CO)nn1 (stereo unspecified)	85.3 µM (≈ 25 µg/mL)	–	–	–	–	–
CC(c1ccc2oc3ccccc3c2c1)n1cc(COCc2ccccc2)nn1 (stereo unspecified)	65.2 µM (≈ 25 µg/mL)	–	–	–	–	–
CC(c1ccc2oc3ccccc3c2c1)n1cc(-c2ccccc2[N+](=O)[O-])nn1 (stereo unspecified)	16.3 µM (≈ 6.27 µg/mL)	–	–	–	–	–
CC(c1ccc2oc3ccccc3c2c1)n1cc(-c2ccc(C(C)(C)C)cc2)nn1 (stereo unspecified)	15.8 µM (≈ 6.25 µg/mL)	–	–	–	–	–
CC(c1ccc2sc3ccccc3c2c1)n1cc(-c2ccccc2)nn1 (stereo unspecified)	4.4 µM (≈ 1.56 µg/mL)	444 µM	291 µM	90 µM	329 µM	–
CCCc1cn(C(C)c2ccc3sc4ccccc4c3c2)nn1 (stereo unspecified)	9.75 µM (≈ 3.13 µg/mL)	68 µM	93 µM	96 µM	87 µM	–
CCCCc1cn(C(C)c2ccc3sc4ccccc4c3c2)nn1 (stereo unspecified)	4.66 µM (≈ 1.56 µg/mL)	80 µM	101 µM	107 µM	62 µM	–
CCCCCCc1cn(C(C)c2ccc3sc4ccccc4c3c2)nn1 (stereo unspecified)	4.3 µM (≈ 1.56 µg/mL)	–	–	–	–	–

SMILES	MIC [1]	IC50 (A549)	IC50 (SK-N-SH)	IC50 (DU-145)	IC50 (HeLa)	other results
CC(c1ccc2sc3ccccc3c2c1)n1cc(CO)nn1 (stereo unspecified)	20.2 µM (≈ 6.25 µg/mL)	–	–	–	–	–
CC(c1ccc2sc3ccccc3c2c1)n1cc(COCc2ccccc2)nn1 (stereo unspecified)	7.84 µM (≈ 3.13 µg/mL)	189 µM	103 µM	225 µM	438 µM	–
CC(c1ccc2sc3ccccc3c2c1)n1cc(-c2ccccc2[N+](=O)[O-])nn1 (stereo unspecified)	3.9 µM (≈ 1.56 µg/mL)	190 µM	386 µM	126 µM	136 µM	–
CC(c1ccc2sc3ccccc3c2c1)n1cc(-c2ccc(C(C)(C)C)cc2)nn1 (stereo unspecified)	1.89 µM (≈ 0.778 µg/mL)	482 µM	260 µM	105 µM	191 µM	Ratio [2]: 55; Ratio [3]: 55; Ratio [4]: 55; Ratio [5]: 55; Ratio [6]: 26; Ratio [7]: 4
Cc1ccc(-c2cn(C(C)c3ccc4sc5ccccc5c4c3)nn2)cc1 (stereo unspecified)	8.48 µM (≈ 3.13 µg/mL)	108 µM	32 µM	174 µM	164 µM	–
CC(c1ccc2sc3ccccc3c2c1)n1cc(CCc2ccccc2)nn1 (stereo unspecified)	8.17 µM (≈ 3.13 µg/mL)	78 µM	–	100 µM	79 µM	–
CC(c1ccc2sc3ccccc3c2c1)n1cc(-c2ccc([N+](=O)[O-])cc2)nn1 (stereo unspecified)	3.9 µM (≈ 1.56 µg/mL)	852 µM	30 µM	138 µM	210 µM	–
CC(c1ccc2sc3ccccc3c2c1)n1cc(-c2ccsc2)nn1 (stereo unspecified)	34.6 µM (≈ 12.5 µg/mL)	–	–	–	–	–
COc1ccc2cc(-c3cn(C(C)c4ccc5sc6ccccc6c5c4)nn3)ccc2c1 (stereo unspecified)	28.7 µM (≈ 12.5 µg/mL)	–	–	–	–	–
CC(c1ccc2sc3ccccc3c2c1)n1cc(-c2cc3ccccc3c3ccccc23)nn1 (stereo unspecified)	54.9 µM (≈ 25 µg/mL)	–	–	–	–	–
CC(c1ccc2sc3ccccc3c2c1)n1cc(-c2ccc(-c3ccccc3)cc2)nn1 (stereo unspecified)	14.5 µM (≈ 6.26 µg/mL)	–	–	–	–	–
CC(c1ccc2sc3ccccc3c2c1)n1cc(-c2ccc(Cl)cc2Cl)nn1 (stereo unspecified)	3.68 µM (≈ 1.56 µg/mL)	400 µM	477 µM	150 µM	162 µM	–
CC(c1ccc2sc3ccccc3c2c1)n1cc(-c2ccc(F)cc2Cl)nn1 (stereo unspecified)	1.91 µM (≈ 0.779 µg/mL)	249 µM	342 µM	147 µM	155 µM	Ratio [2]: 55; Ratio [3]: 55; Ratio [4]: 55; Ratio [5]: 55; Ratio [6]: 26; Ratio [7]: 4
CC(c1ccc2sc3ccccc3c2c1)n1cc(-c2ccc(Br)cc2F)nn1 (stereo unspecified)	3.45 µM (≈ 1.56 µg/mL)	219 µM	76 µM	222 µM	457 µM	–
CC(c1ccc2sc3ccccc3c2c1)n1cc(-c2cc(F)ccc2F)nn1 (stereo unspecified)	3.98 µM (≈ 1.56 µg/mL)	272 µM	21 µM	767 µM	96 µM	–
CC(c1ccc2sc3ccccc3c2c1)n1cc(-c2cc(F)cc(F)c2Cl)nn1 (stereo unspecified)	12.5 µM (≈ 5.32 µg/mL)	507 µM	46 µM	120 µM	116 µM	–
CC[C@@H](CO)NCCN[C@@H](CC)CO [ETHAMBUTOL]	7.6 µM (≈ 1.55 µg/mL)	–	–	–	–	–
NNC(=O)c1ccncc1 [ISONIAZID]	0.37 µM (≈ 0.0507 µg/mL)	–	–	–	–	–
NC(=O)c1cnccn1 [PYRAZINAMIDE]	50.1 µM (≈ 6.17 µg/mL)	–	–	–	–	–
